Reference: ChEMBL document CHEMBL5329183, “Naphthylthiazoles: a class of broad-spectrum antifungals” (RSC Med Chem, 2023)
Values after ≈ are worked out from the molar mass of the structure shown.

Assays:
Staphylococcus aureus = assay: Antibacterial activity against Methicillin-resistant Staphylococcus aureus USA300 assessed as inhibition of bacterial growth; type: functional
Escherichia coli = assay: Antibacterial activity against wild type Escherichia coli BW25113 assessed as inhibition of bacterial growth; type: functional
Candida albicans = assay: Antifungal activity against Candida albicans ATCC 10231 assessed as inhibition of fungal growth incubated for 24 hrs by broth microdilution method; type: functional
In short: (§1)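 Broth microdilution per CLSI guidelines against clinical isolates, incubated at 35 °C for 24 h (Candida, Aspergillus) or 48 h (Cryptococcus). MIC was the lowest concentration giving 50% growth inhibition.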

[Candida] auris = Antifungal activity against Candida auris 381 assessed as inhibition of fungal growth incubated for 24 hrs by broth microdilution method; type: functional; conditions: Candidozyma auris
In short: (§2)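 Clinical isolate; CLSI broth microdilution over a range of concentrations (media listed: RPMI 1640, MOPS, YPD). MIC taken as lowest concentration giving 50% growth inhibition after 24 h at 35 °C.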

Nakaseomyces glabratus = assay: Antifungal activity against Candida glabrata ATCC 66032 assessed as inhibition of fungal growth incubated for 24 hrs by broth microdilution method; type: functional; in short: as §2
Candida parapsilosis = assay: Antifungal activity against Candida parapsilosis ATCC 22019 assessed as inhibition of fungal growth incubated for 24 hrs by broth microdilution method; type: functional; conditions: Lodderomyces parapsilosis; in short: as §2
Aspergillus fumigatus = assay: Antifungal activity against Aspergillus fumigatus NR 35303 assessed as inhibition of fungal growth incubated for 24 hrs by broth microdilution method; type: functional; in short: as §1
Cryptococcus neoformans [1] = assay: Antifungal activity against Cryptococcus neoformans NR 41298 assessed as inhibition of fungal growth incubated for 48 hrs by broth microdilution method; type: functional
In short: (§3)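 Clinical isolate; CLSI broth microdilution over a range of concentrations (media listed: RPMI 1640, MOPS, YPD). MIC read as lowest concentration inhibiting growth by 50% after 48 h incubation at 35 °C.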

Cryptococcus neoformans [2] = assay: Antifungal activity against Cryptococcus neoformans NR 48773 assessed as inhibition of fungal growth incubated for 48 hrs by broth microdilution method; type: functional; in short: as §3
[3] = Antifungal activity against Cryptococcus gattii NR 43213 assessed as inhibition of fungal growth incubated for 48 hrs by broth microdilution method; type: functional, Cryptococcus gattii VGI; in short: as §1
Vero = assay: Cytotoxicity against African green monkey Vero cells assessed as inhibition of cell viability at 128 ug/ml incubated for 2 hrs by MTS assay; type: toxicity, cell-based; conditions: chlorocebus sabaeus, dose 128 µg/ml
In short: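 Vero cells were grown in MEM with 10% FBS, 1 mM sodium pyruvate and penicillin–streptomycin, then exposed to compounds for 2 h at 37 °C, 5% CO2, in triplicate. MTS was added for 3 h and OD490 read. Viability was expressed as % of DMSO-matched controls (mean ± SD).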

[4] = Selectivity ratio of CC50 for cytotoxicity against human Caco-2 cells to MIC for antifungal activity against Cryptococcus neoformans NR 41298; type: toxicity, cell-based
[5] = Selectivity ratio of CC50 for cytotoxicity against human Caco-2 cells to MIC for antifungal activity against Cryptococcus neoformans NR 48770; type: toxicity, cell-based
[6] = Selectivity ratio of CC50 for cytotoxicity against human Caco-2 cells to MIC for antifungal activity against Cryptococcus neoformans NR 48771; type: toxicity, cell-based
[7] = Selectivity ratio of CC50 for cytotoxicity against human Caco-2 cells to MIC for antifungal activity against Cryptococcus neoformans NR 48773; type: toxicity, cell-based
[8] = Selectivity ratio of CC50 for cytotoxicity against human Caco-2 cells to MIC for antifungal activity against Cryptococcus gattii NR 43210; type: toxicity, cell-based
[9] = Selectivity ratio of CC50 for cytotoxicity against human Caco-2 cells to MIC for antifungal activity against Cryptococcus gattii NR 43213; type: toxicity, cell-based
[10] = Selectivity ratio of CC50 for cytotoxicity against human Caco-2 cells to MIC for antifungal activity against Cryptococcus gattii NR 43214; type: toxicity, cell-based
[11] = Selectivity ratio of CC50 for cytotoxicity against African green monkey Vero cells to MIC for antifungal activity against Cryptococcus neoformans NR 48770; type: toxicity, cell-based
[12] = Selectivity ratio of CC50 for cytotoxicity against African green monkey Vero cells to MIC for antifungal activity against Cryptococcus neoformans NR 41299; type: toxicity, cell-based
[13] = Selectivity ratio of CC50 for cytotoxicity against African green monkey Vero cells to MIC for antifungal activity against Cryptococcus neoformans NR 48771; type: toxicity, cell-based
[14] = Selectivity ratio of CC50 for cytotoxicity against African green monkey Vero cells to MIC for antifungal activity against Cryptococcus neoformans NR 48773; type: toxicity, cell-based
[15] = Selectivity ratio of CC50 for cytotoxicity against African green monkey Vero cells to MIC for antifungal activity against Cryptococcus gattii NR 43213; type: toxicity, cell-based
[16] = Selectivity ratio of CC50 for cytotoxicity against African green monkey Vero cells to MIC for antifungal activity against Cryptococcus gattii NR 43214; type: toxicity, cell-based
[17] = Selectivity ratio of CC50 for cytotoxicity against African green monkey Vero cells to MIC for antifungal activity against Cryptococcus gattii NR 43216; type: toxicity, cell-based
[18] = Antibacterial activity against Lactobacillus crispatus HM370 assessed as inhibition of bacterial growth; type: toxicity
J774 = assay: Cytotoxicity against mouse J774 cells assessed as reduction in cell viability at 64 ug/ml measured after 24 hrs by MTS assay; type: toxicity, cell-based; conditions: j774, 24 h, dose 64 µg/ml
In short: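 J774 murine macrophages were grown in DMEM with 10% FBS and exposed to compounds for 24 h at 37 °C, 5% CO2. After 3 h with MTS, OD490 was read. Viability was expressed relative to DMSO-matched controls.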

[19] = Apparent permeability of the compound measured after 4 hrs by PAMPA assay; type: ADME
In short: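 PAMPA: compound was placed in pH 6.5 donor buffer across a lipid-pretreated PVDF filter from pH 7.4 acceptor buffer, and incubated 4 h at ambient temperature. Donor and acceptor amounts at start and end were measured by UV absorbance to give apparent permeability.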

[20] = Half life in Sprague-Dawley rat at 25 mg/kg, po administered as single dose by LC/MS/MS analysis; type: ADME, organism-based; conditions: in vivo
In short: (§4)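 Male naïve Sprague–Dawley rats (n=3) received a single 25 mg kg−1 oral gavage dose in 5% ethanol/45% PEG 400/50% water. EDTA-K2 blood was sampled over 24 h post-dose. Plasma levels were measured by LC/MS/MS after acetonitrile protein precipitation, and parameters came from two-compartment analysis.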

[21] = Volume of distribution in Sprague-Dawley rat at 25 mg/kg, po administered as single dose by LC/MS/MS analysis; type: ADME, organism-based; conditions: in vivo
In short: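 Male naïve Sprague–Dawley rats (n = 3) received a single 25 mg kg−1 dose by oral gavage in 5% ethanol/45% PEG 400/50% water. EDTA-K2 blood was sampled over 24 h. Plasma levels were measured by LC/MS/MS after acetonitrile protein precipitation, and parameters came from two-compartment analysis.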

[22] = AUC in Sprague-Dawley rat at 25 mg/kg, po administered as single dose by LC/MS/MS analysis; type: ADME, organism-based; parameters: dose 25 mg/kg, route po; conditions: in vivo; in short: as §4
[23] = Clearance in Sprague-Dawley rat at 25 mg/kg, po administered as single dose by LC/MS/MS analysis; type: ADME, organism-based; conditions: in vivo; in short: as §4
[24] = Plasma concentration in Sprague-Dawley rat at 25 mg/kg, po administered as single dose and measured for 18 hrs by LC/MS/MS analysis; type: ADME, organism-based; in short: as §4

For `Cc1nc(-c2ccc3ccccc3c2)sc1-c1nnc(N[C@@H]2CCCC[C@H]2N)o1` (relative stereo), the MIC (Staphylococcus aureus) was 64 µg/mL (≈ 158 µM), the MIC (Escherichia coli) was > 64 µg/mL and the MIC (Candida albicans) was 4 µg/mL (≈ 9.86 µM). For the same molecule, the MIC ([Candida] auris) was 2 µg/mL (≈ 4.93 µM), the MIC (Nakaseomyces glabratus) was 1 µg/mL (≈ 2.47 µM) and the MIC (Candida parapsilosis) was 1 µg/mL (≈ 2.47 µM). For the same molecule, the MIC (Aspergillus fumigatus) was 4 µg/mL (≈ 9.86 µM), the MIC (Cryptococcus neoformans [1]) was 1 µg/mL (≈ 2.47 µM) and the MIC (Cryptococcus neoformans [2]) was 2 µg/mL (≈ 4.93 µM). The MIC [3] was 2 µg/mL (≈ 4.93 µM), the Activity (Vero) was “Non-Toxic” and the selectivity ratio [4] was 64. For the same molecule, the selectivity ratio [5] was 64, the selectivity ratio [6] was 64 and the selectivity ratio [7] was 64. The selectivity ratio [8] was 64, the selectivity ratio [9] was 64 and the selectivity ratio [10] was 64. It also gave a selectivity ratio [11] of 64, a selectivity ratio [12] of 64 and a selectivity ratio [13] of 64. It also gave a selectivity ratio [14] of 64, a selectivity ratio [15] of 64 and a selectivity ratio [16] of 64. The selectivity ratio [17] was 64, the MIC [18] was > 128 µg/mL and the Activity (J774) was “Non-Toxic”. The Papp at 4 h [19] was 57.7 ×10⁻⁶ cm/s, the half-life [20] was 3.6 h and the Vd [21] was 1.64 L. The AUC [22] was 79200 ng·h/mL, the CL/F [23] was 5.33 mL/min and the concentration at 18 h [24] was 1000 ng/mL.

In the case of `Cc1nc(-c2ccc3ccccc3c2)sc1-c1nnc(N[C@@H]2CCCC[C@@H]2N)o1` (relative stereo), the MIC (Staphylococcus aureus) was > 64 µg/mL, the MIC (Escherichia coli) was > 64 µg/mL and the MIC (Candida albicans) was 4 µg/mL (≈ 9.86 µM). The MIC ([Candida] auris) was 2 µg/mL (≈ 4.93 µM), the MIC (Nakaseomyces glabratus) was 1 µg/mL (≈ 2.47 µM) and the MIC (Candida parapsilosis) was 1 µg/mL (≈ 2.47 µM). For the same molecule, the MIC (Aspergillus fumigatus) was 8 µg/mL (≈ 19.7 µM), the MIC (Cryptococcus neoformans [1]) was 1 µg/mL (≈ 2.47 µM) and the MIC (Cryptococcus neoformans [2]) was 2 µg/mL (≈ 4.93 µM). The MIC [3] was 2 µg/mL (≈ 4.93 µM), the Activity (Vero) was “Non-Toxic” and the selectivity ratio [4] was 64. For the same molecule, the selectivity ratio [5] was 64, the selectivity ratio [6] was 64 and the selectivity ratio [7] was 64. It also gave a selectivity ratio [8] of 64, a selectivity ratio [9] of 64 and a selectivity ratio [10] of 64. For the same molecule, the selectivity ratio [11] was 64, the selectivity ratio [12] was 64 and the selectivity ratio [13] was 64. The selectivity ratio [14] was 64, the selectivity ratio [15] was 64 and the selectivity ratio [16] was 64. For the same molecule, the selectivity ratio [17] was 64, the MIC [18] was > 128 µg/mL and the Activity (J774) was “Non-Toxic”. It also gave a Papp at 4 h [19] of 26.3 ×10⁻⁶ cm/s.
